16 molecules from ChEMBL document CHEMBL4622986, “Synthesis and Anti-HCV Activity of Sugar-Modified Guanosine Analogues: Discovery of AL-611 as an HCV NS5B Polymerase Inhibitor for the Treatment of Chronic Hepatitis C” (J Med Chem, 2020) can be followed below.

A short description of data set [1]: Cytotoxicity against human HuH7 cells infected with HCV con1 subgenomic replicon assessed as reduction in cell viability measured after 3 days by CellTiter-blue cell viability assay. Format: cell-based, Huh-7. In short, it runs like this: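 Run in the replicon-bearing Huh-7 cells under the same settings as the antiviral read (DMEM, 2% FBS, 0.5% DMSO, no G418, 37 °C). After 3 days of treatment, viability was read with CellTiter-Blue and CC50 was derived by curve fitting.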
For orientation: A replicon is a self-replicating genome or part of one, used to study replication in cells.

Another data set concerns Hepatitis C virus. The data set is described as follows: Antiviral activity against HCV con1 subgenomic replicon infected in human HuH7 cells assessed as reduction in viral RNA level by qRT-PCR analysis. The note with it: isolate Con1, Huh-7. The data set is classed as functional, organism-based, Hepacivirus hominis. An outline of the steps: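 Huh-7 cells carrying a subgenomic Con1 HCV replicon (neomycin phosphotransferase, kept under 0.25 mg/ml G418) were exposed to serially diluted compound in DMEM with 2% FBS and 0.5% DMSO, without G418, at 37 °C. Total RNA was extracted and HCV RNA copies were measured by multiplex QRT-PCR (Taqman). EC50 was obtained by 4-parameter curve fit.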

A short description of data set [2]: Selectivity index, ratio of CC50 for human HuH7 cells infected with HCV con1 subgenomic replicon to EC50 for HCV con1 subgenomic replicon. Format: toxicity. Conditions: read-out: Ratio CC50/EC50. An outline of the steps:
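Ratio of CC50 (CellTiter-Blue viability after 3 days) to EC50 (HCV RNA by QRT-PCR). Both were measured in Huh-7 Con1 subgenomic replicon cells in DMEM with 2% FBS and 0.5% DMSO at 37 °C.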

Data set [3] concerns the target RNA-directed RNA polymerase (Hepacivirus hominis, UniProt O39930). The data set is described as follows: Inhibition of HCV NS5B RNA-dependent RNA polymerase activity assessed as reduction in radiolabeled ribonucleotide monophosphates incorporation into RNA using cIRES template measured after 2 hrs by microscintillation counting method. In short, it runs like this:
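Reactions contained 100 nM NS5B, 50 nM cIRES RNA template, 1 μM tritiated CTP, 1 μM ATP, 1 μM GTP and 0.5 μM UTP in 40 mM Tris-HCl pH 8.0, 20 mM NaCl, 3 mM DTT and 4 mM MgCl2, with serially diluted inhibitor. Incubation was 2 h at 30 °C, then TCA precipitation and scintillation counting of acid-insoluble RNA. Values are the mean of n ≥ 2 determinations.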

SMILES strings stand for the structures. Some results are limits rather than exact numbers.

RNA-directed RNA polymerase, sequence (O39930 whole entry): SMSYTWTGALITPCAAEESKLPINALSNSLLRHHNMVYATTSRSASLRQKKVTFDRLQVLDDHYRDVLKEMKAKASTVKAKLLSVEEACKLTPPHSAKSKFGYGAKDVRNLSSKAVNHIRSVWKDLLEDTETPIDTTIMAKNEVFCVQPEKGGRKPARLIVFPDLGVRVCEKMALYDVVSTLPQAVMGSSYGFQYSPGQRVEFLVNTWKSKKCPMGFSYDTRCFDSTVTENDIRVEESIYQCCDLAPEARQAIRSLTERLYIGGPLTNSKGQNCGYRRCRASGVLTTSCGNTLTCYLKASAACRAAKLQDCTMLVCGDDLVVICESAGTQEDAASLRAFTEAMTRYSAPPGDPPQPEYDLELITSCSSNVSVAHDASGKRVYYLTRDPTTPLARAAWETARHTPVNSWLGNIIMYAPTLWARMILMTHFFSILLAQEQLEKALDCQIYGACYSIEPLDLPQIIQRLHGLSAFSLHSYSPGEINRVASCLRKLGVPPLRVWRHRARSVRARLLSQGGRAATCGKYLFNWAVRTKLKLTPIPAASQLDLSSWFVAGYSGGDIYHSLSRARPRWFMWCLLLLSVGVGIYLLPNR

In general, CC50 refers to the concentration that lowers cell viability or growth by half. One may read the EC50 as the concentration needed to bring the measured effect to its halfway point. For the molecule `CCOc1nc(N)nc2c1ncn2[C@@H]1O[C@](F)(COP(=O)(N[C@@H](C)C(=O)OC2CCCCC2)Oc2ccccc2)[C@@H](O)[C@@]1(C)O` (some centres not stated), the CC50 at 72 h in data set [1] was > 100000 nM. Moreover, in the data set on Hepatitis C virus, the EC50 worked out at 35 nM.
As for `CCOc1nc(N)nc2c1ncn2[C@@H]1O[C@](F)(COP(=O)(N[C@@H](C)C(=O)OC(CC)CC)Oc2ccccc2)[C@@H](O)[C@@]1(C)F` (some centres not stated), the CC50 at 72 h in data set [1] is 72500 nM. Moreover, the selectivity ratio in data set [2] worked out at 315. For the same molecule, the EC50 with Hepatitis C virus is 230 nM.
Take `C#C[C@]1(F)[C@H](n2cnc3c(OCC)nc(N)nc32)O[C@](F)(COP(=O)(N[C@@H](C)C(=O)OC2CCCCC2)Oc2ccccc2)[C@H]1O` (some centres not stated): in data set [1], the CC50 at 72 h was found to be 3260 nM. Also, in the data set with Hepatitis C virus, the EC50 amounted to 1000 nM.
Regarding `CCOc1nc(N)nc2c1ncn2[C@@H]1O[C@](F)(COP(=O)(N[C@@H](C)C(=O)OC2CCCCC2)Oc2ccccc2)[C@@H](O)[C@@]1(C)F` (some centres not stated), the CC50 at 72 h in data set [1] is > 100000 nM. Besides, in data set [2], the selectivity ratio is > 1500. For the same molecule, the EC50 in the data set on Hepatitis C virus came out at 66 nM.
As for `C#C[C@]1(O)[C@H](n2cnc3c(OCC)nc(N)nc32)O[C@](F)(COP(=O)(N[C@@H](C)C(=O)OC2CCCCC2)Oc2ccccc2)[C@H]1O` (some centres not stated), the CC50 at 72 h in data set [1] is 16400 nM. In the data set with Hepatitis C virus, the EC50 turned out to be 270 nM.
In the case of `CCOc1nc(N)nc2c1ncn2[C@@H]1O[C@](F)(COP(=O)(N[C@@H](C)C(=O)OCC(C)C)Oc2cccc3ccccc23)[C@@H](O)[C@@]1(C)F` (some centres not stated), the CC50 at 72 h in data set [1] came out at 56900 nM. The selectivity ratio in data set [2] was found to be 3000. In addition, the EC50 in the data set with Hepatitis C virus was 17 nM.
One may read the IC50 as the concentration that gives 50% inhibition. Consider `C[C@@]1(Cl)[C@H](F)[C@@H](COP(=O)(O)OP(=O)(O)OP(=O)(O)O)O[C@H]1n1cnc2c(=O)[nH]c(N)nc21`, for which the IC50 in data set [3] was 760 nM.
Take `C#C[C@]1(O)[C@H](n2cnc3c(=O)[nH]c(N)nc32)O[C@](F)(COP(=O)(O)OP(=O)(O)OP(=O)(O)O)[C@H]1O`: the IC50 in data set [3] stood at 130 nM.
For `CCOc1nc(N)nc2c1ncn2[C@@H]1O[C@]2(F)COP(=O)(OCC)O[C@H]2[C@@]1(C)F` (some centres not stated), the CC50 at 72 h in data set [1] is > 100000 nM. The selectivity ratio in data set [2] was > 322. In addition, the EC50 with Hepatitis C virus is 310 nM.
Turning to `CCOc1nc(N)nc2c1ncn2[C@@H]1O[C@]2(F)COP(=O)(OCC(C)C)O[C@H]2[C@@]1(C)F` (some centres not stated), the CC50 at 72 h in data set [1] is > 100000 nM. Also, the selectivity ratio in data set [2] was > 74. Moreover, the EC50 in the data set on Hepatitis C virus is 1340 nM.
As to `CCOc1nc(N)nc2c1ncn2[C@@H]1O[C@]2(F)COP(=O)(OC(C)C)O[C@H]2[C@@]1(C)F` (some centres not stated), the CC50 at 72 h in data set [1] is > 100000 nM. The selectivity ratio in data set [2] was > 3000. Also, the EC50 in the data set with Hepatitis C virus stood at 30 nM.
Regarding `CCOc1nc(N)nc2c1ncn2[C@@H]1O[C@](F)(COP(=O)(N[C@@H](C)C(=O)OC2CCCC2)Oc2ccccc2)[C@@H](O)[C@@]1(C)F` (some centres not stated), the CC50 at 72 h in data set [1] came out at 92900 nM. The selectivity ratio in data set [2] amounted to 2700. For the same molecule, the EC50 in the data set on Hepatitis C virus worked out at 34 nM.
In the case of `C[C@@]1(F)[C@H](F)[C@@H](COP(=O)(O)OP(=O)(O)OP(=O)(O)O)O[C@H]1n1cnc2c(=O)[nH]c(N)nc21`, in data set [3], the IC50 came out at 310 nM.
For the molecule `CCOc1nc(N)nc2c1ncn2[C@@H]1O[C@](F)(COP(=O)(N[C@@H](C)C(=O)OCC(C)C)Oc2ccccc2)[C@@H](O)[C@@]1(C)F` (some centres not stated), in data set [1], the CC50 at 72 h is > 100000 nM. The selectivity ratio in data set [2] is > 2000. Moreover, the EC50 in the data set on Hepatitis C virus came out at 42 nM.
Take `CCOc1nc(N)nc2c1ncn2[C@@H]1O[C@](F)(COP(=O)(N[C@@H](C)C(=O)OC(C)C)Oc2cccc3ccccc23)[C@@H](O)[C@@]1(C)F` (some centres not stated): the CC50 at 72 h in data set [1] was found to be 80500 nM. Also, in data set [2], the selectivity ratio was determined as 4000. The EC50 in the data set on Hepatitis C virus came out at 20 nM.
In the case of `C#C[C@]1(F)[C@H](n2cnc3c(=O)[nH]c(N)nc32)O[C@](F)(COP(=O)(O)OP(=O)(O)OP(=O)(O)O)[C@H]1O`, the IC50 in data set [3] amounted to 150 nM.
